The record followed here is ChEMBL document CHEMBL1149267, “The design and enzyme-bound crystal structure of indoline based peptidomimetic inhibitors of hepatitis C virus NS3 protease” (J Med Chem, 2004).

SMILES strings stand for the structures.

One assay concerns the target NS3 (Hepatitis C virus, UniProt A3EZJ3). Kind of assay: Inhibition of HCV NS3 protease. The arrangement: species or system Hepacivirus hominis. The procedure, abridged: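 IC50 taken after a 30 min preincubation of enzyme with inhibitor. Each value is the mean of 2 independent measurements, with standard deviations within 35% of the mean.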
The target of a further assay is NS3 (Hepatitis C virus) (UniProt A3EZJ3). Kind of assay: Inhibition of HCV NS3 protease at 100 uM. The conditions noted are these: Hepacivirus hominis.
Chain of NS3 (Hepatitis C virus) (A3EZJ3 as listed by the source): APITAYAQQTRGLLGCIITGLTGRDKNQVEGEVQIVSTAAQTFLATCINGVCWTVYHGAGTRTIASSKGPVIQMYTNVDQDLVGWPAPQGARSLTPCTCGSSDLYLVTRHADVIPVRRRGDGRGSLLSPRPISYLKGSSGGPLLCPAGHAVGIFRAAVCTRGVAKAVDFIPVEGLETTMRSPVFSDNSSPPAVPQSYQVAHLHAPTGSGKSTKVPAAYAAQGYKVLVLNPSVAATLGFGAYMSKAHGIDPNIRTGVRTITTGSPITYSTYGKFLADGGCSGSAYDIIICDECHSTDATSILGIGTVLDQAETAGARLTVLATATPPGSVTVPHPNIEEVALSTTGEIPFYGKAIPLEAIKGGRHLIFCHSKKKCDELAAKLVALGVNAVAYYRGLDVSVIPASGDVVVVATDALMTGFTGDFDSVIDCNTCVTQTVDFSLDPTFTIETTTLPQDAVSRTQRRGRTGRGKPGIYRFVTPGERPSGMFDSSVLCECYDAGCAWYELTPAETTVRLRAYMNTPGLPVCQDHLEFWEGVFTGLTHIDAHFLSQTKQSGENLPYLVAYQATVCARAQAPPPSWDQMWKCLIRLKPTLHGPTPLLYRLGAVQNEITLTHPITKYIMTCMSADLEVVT

Chain of NS3 (A3EZJ3 whole entry): as the sequence (A3EZJ3 as listed by the source) above

Take `CC(C)C[C@H](NC(=O)C1(Cc2ccc(Cl)s2)Cc2ccccc2N1)C(=O)NC(CC(F)F)C(=O)C(=O)O` (stereo partly specified): half-maximal inhibition on NS3 (IC50) was put at 3.7 µM.
`CC(C)C[C@H](NC(=O)C1(C2CCCCC2)Cc2ccccc2N1)C(=O)NC(CC(F)F)C(=O)C(=O)O` (single isomer, unassigned; diastereomer 1): on NS3, inhibition was half-maximal at 69 µM (IC50).
The same measure, in the same setting: the same measure for `CC(C)C[C@H](NC(=O)C1(CC2CCC2)Cc2ccccc2N1)C(=O)NC(CC(F)F)C(=O)C(=O)O` (single isomer, unassigned; diastereomer 1): 34 µM; for `CC(C)C[C@H](NC(=O)C1(Cc2ccsc2C(=O)O)Cc2ccccc2N1)C(=O)NC(CC(F)F)C(=O)C(=O)O` (single isomer, unassigned; diastereomer 1): 0.7 µM.
With `CC(C)C[C@H](NC(=O)C1Cc2ccccc2N1)C(=O)NC(CC(F)F)C(=O)C(=O)O` (single isomer, unassigned; diastereomer 1), the inhibition against NS3 (Hepatitis C virus) is < 50%.
At NS3, `CC(C)C[C@H](NC(=O)C1Cc2ccccc2N1)C(=O)NC(CC(F)F)C(=O)C(=O)O` (single isomer, unassigned; diastereomer 2) showed an IC50 of 50 µM.
On the same count and under the same terms, in the case of `CC(C)C[C@H](NC(=O)C1(Cc2ccsc2C(=O)O)Cc2ccccc2N1)C(=O)NC(CC(F)F)C(=O)C(=O)O` (single isomer, unassigned; diastereomer 2) it was 27 µM; in that of `CC(C)C[C@H](NC(=O)C1Cc2ccc(OCC(=O)O)cc2N1)C(=O)NC(CC(F)F)C(=O)C(=O)O` (single isomer, unassigned; diastereomer 2), 27 µM.
Consider `CC(C)C[C@H](NC(=O)C1(C2CCCCC2)Cc2ccccc2N1)C(=O)NC(CC(F)F)C(=O)C(=O)O` (single isomer, unassigned; diastereomer 2), for which the inhibition against NS3 (Hepatitis C virus) is < 50%.
Turning to `CC(C)C[C@H](NC(=O)C1(CC2CCC2)Cc2ccccc2N1)C(=O)NC(CC(F)F)C(=O)C(=O)O` (single isomer, unassigned; diastereomer 2), on NS3 (Hepatitis C virus), the inhibition was < 50%.
`CC(C)C[C@H](NC(=O)C1(Cc2ccsc2C(=O)O)Cc2ccccc2N1)C(=O)NC(CC(F)F)C(=O)C(=O)O` (single isomer, unassigned; diastereomer 3) showed an IC50 against NS3 of 38 µM.
Regarding `CC(C)C[C@H](NC(=O)C1Cc2ccc(OCC(=O)O)cc2N1)C(=O)NC(CC(F)F)C(=O)C(=O)O` (single isomer, unassigned; diastereomer 3), the inhibition against NS3 (Hepatitis C virus) is < 50%.
Regarding `CC(C)C[C@H](NC(=O)C1Cc2ccccc2N1)C(=O)NC(CC(F)F)C(=O)C(=O)O` (single isomer, unassigned; diastereomer 3), the inhibition against NS3 (Hepatitis C virus) is < 50%.
`CC(C)C[C@H](NC(=O)C1(Cc2ccsc2C(=O)O)Cc2ccccc2N1)C(=O)NC(CC(F)F)C(=O)C(=O)O` (single isomer, unassigned; diastereomer 4) showed an IC50 against NS3 of 73 µM.
As to `CC(C)C[C@H](NC(=O)C1Cc2ccc(OCC(=O)O)cc2N1)C(=O)NC(CC(F)F)C(=O)C(=O)O` (single isomer, unassigned; diastereomer 4), the inhibition against NS3 (Hepatitis C virus) is < 50%.
At NS3, `CC(C)C[C@H](NC(=O)C1Cc2ccc(OCC(=O)O)cc2N1)C(=O)NC(CC(F)F)C(=O)C(=O)O` (stereo in doubt; 7m) yielded an IC50 of 10 µM.

In general, IC50 refers to the concentration at which inhibition is half-maximal. The low end stands for greater potency, the high end for weaker potency. The term inhibition denotes the relative decrease from the control value, in per cent. A low value points to a weak effect.
